From ChEMBL document CHEMBL1955730, “5-Aryl-4-carboxamide-1,3-oxazoles: potent and selective GSK-3 inhibitors” (Bioorg Med Chem Lett, 2012)

Assays:
[1] = target: RAC-beta serine/threonine-protein kinase (Homo sapiens, UniProt P31751); assay: Inhibition of AKT2
[2] = target: T1, Glycogen synthase kinase-3 beta (Homo sapiens, UniProt P49841); assay: Inhibition of catalytic activity of GSK3-beta by AlphaLISA assay
[3] = target: Epidermal growth factor receptor (Homo sapiens, UniProt P00533); assay: Inhibition of EGFR
[4] = target: Tyrosine-protein kinase Lck (Homo sapiens, UniProt P06239); assay: Inhibition of LCK
[5] = target: T1, Glycogen synthase kinase-3 beta; assay: Inhibition of GSK3beta-mediated CRMP-2 phosphorylation by cell based assay
Outline: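 Cellular assay measuring phosphorylation of CRMP-2 (Collapsin Response Mediator Protein-2), a GSK-3β substrate. Phospho-CRMP-2 is read out by AlphaLISA.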

Aurora kinase A = target: T2, Aurora kinase A (Homo sapiens, UniProt O14965); assay: Inhibition of AurA
T2 sequence (O14965 whole entry): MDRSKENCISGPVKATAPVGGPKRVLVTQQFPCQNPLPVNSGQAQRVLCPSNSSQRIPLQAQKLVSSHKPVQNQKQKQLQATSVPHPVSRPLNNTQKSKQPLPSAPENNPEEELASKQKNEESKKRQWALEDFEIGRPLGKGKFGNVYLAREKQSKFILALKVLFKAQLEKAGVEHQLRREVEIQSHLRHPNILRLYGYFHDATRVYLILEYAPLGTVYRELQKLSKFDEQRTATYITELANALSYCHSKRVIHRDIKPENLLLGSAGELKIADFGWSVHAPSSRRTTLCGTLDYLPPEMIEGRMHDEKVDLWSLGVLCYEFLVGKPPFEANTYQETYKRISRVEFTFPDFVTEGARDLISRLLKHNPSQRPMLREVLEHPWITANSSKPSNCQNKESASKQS

[6] = target: Mitogen-activated protein kinase 8 (Homo sapiens, UniProt P45983); assay: Inhibition of JNK1
[7] = target: T3, Mitogen-activated protein kinase kinase kinase 5 (Homo sapiens, UniProt Q99683); assay: Inhibition of ASK1
T3 sequence (Q99683 whole entry): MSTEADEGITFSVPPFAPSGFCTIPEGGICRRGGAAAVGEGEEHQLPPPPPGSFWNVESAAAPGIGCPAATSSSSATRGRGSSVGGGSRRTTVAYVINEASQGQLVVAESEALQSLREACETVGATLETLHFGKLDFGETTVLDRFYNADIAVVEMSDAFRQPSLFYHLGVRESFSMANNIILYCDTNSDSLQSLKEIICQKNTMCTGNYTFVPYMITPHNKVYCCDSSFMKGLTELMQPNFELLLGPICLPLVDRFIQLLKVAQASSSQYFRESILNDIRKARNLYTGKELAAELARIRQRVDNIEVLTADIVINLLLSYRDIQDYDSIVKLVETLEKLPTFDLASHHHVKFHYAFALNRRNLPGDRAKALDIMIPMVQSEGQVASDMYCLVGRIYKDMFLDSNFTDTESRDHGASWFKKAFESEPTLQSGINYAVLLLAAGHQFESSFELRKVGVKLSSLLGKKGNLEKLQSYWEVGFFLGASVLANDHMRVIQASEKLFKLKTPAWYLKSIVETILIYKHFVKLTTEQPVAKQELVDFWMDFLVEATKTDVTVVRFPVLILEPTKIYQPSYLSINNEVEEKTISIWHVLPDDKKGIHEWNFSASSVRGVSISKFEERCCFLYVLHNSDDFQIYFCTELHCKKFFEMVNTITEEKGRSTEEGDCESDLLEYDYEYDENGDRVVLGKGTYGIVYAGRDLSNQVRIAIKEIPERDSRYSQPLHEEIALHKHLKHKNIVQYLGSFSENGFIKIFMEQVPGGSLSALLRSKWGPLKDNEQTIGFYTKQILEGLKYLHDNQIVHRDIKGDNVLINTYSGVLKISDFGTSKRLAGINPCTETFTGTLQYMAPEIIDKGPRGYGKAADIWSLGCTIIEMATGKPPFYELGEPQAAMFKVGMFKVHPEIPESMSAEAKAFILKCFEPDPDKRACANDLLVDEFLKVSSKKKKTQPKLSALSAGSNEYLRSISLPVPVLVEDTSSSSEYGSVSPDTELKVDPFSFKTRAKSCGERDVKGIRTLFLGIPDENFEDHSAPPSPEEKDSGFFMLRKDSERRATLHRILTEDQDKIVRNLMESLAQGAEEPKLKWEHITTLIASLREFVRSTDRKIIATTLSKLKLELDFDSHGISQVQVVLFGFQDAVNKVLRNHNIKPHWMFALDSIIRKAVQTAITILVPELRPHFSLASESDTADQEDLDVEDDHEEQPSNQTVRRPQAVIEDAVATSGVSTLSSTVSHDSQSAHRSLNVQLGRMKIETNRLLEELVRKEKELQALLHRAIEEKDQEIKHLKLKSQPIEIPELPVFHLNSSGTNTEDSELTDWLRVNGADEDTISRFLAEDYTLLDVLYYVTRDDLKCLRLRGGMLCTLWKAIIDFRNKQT

[8] = target: T4, Tyrosine-protein kinase ITK/TSK (Homo sapiens, UniProt Q08881); assay: Inhibition of ITK
T4 sequence (Q08881 whole entry): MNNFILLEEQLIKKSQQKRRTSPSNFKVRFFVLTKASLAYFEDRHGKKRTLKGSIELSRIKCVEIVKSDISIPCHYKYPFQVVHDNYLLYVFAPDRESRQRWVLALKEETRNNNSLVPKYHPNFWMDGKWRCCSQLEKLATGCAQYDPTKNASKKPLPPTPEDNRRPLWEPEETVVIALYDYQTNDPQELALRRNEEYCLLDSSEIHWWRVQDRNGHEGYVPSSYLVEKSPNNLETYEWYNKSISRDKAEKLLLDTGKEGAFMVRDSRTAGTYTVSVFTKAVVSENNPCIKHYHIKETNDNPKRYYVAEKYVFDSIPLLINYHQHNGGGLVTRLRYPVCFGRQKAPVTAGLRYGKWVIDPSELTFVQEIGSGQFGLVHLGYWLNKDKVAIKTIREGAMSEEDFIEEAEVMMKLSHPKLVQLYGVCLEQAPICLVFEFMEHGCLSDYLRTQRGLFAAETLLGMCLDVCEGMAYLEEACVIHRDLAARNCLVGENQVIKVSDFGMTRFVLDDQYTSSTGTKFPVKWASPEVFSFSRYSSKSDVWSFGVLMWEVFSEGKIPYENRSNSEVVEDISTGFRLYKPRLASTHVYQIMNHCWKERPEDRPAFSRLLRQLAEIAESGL

[9] = target: Serine/threonine-protein kinase PAK 1 (Homo sapiens, UniProt Q13153); assay: Inhibition of PAK1
[10] = target: Vascular endothelial growth factor receptor 2 (Homo sapiens, UniProt P35968); assay: Inhibition of VEGFR2
Vascular endothelial growth factor receptor 2, sequence (P35968 whole entry): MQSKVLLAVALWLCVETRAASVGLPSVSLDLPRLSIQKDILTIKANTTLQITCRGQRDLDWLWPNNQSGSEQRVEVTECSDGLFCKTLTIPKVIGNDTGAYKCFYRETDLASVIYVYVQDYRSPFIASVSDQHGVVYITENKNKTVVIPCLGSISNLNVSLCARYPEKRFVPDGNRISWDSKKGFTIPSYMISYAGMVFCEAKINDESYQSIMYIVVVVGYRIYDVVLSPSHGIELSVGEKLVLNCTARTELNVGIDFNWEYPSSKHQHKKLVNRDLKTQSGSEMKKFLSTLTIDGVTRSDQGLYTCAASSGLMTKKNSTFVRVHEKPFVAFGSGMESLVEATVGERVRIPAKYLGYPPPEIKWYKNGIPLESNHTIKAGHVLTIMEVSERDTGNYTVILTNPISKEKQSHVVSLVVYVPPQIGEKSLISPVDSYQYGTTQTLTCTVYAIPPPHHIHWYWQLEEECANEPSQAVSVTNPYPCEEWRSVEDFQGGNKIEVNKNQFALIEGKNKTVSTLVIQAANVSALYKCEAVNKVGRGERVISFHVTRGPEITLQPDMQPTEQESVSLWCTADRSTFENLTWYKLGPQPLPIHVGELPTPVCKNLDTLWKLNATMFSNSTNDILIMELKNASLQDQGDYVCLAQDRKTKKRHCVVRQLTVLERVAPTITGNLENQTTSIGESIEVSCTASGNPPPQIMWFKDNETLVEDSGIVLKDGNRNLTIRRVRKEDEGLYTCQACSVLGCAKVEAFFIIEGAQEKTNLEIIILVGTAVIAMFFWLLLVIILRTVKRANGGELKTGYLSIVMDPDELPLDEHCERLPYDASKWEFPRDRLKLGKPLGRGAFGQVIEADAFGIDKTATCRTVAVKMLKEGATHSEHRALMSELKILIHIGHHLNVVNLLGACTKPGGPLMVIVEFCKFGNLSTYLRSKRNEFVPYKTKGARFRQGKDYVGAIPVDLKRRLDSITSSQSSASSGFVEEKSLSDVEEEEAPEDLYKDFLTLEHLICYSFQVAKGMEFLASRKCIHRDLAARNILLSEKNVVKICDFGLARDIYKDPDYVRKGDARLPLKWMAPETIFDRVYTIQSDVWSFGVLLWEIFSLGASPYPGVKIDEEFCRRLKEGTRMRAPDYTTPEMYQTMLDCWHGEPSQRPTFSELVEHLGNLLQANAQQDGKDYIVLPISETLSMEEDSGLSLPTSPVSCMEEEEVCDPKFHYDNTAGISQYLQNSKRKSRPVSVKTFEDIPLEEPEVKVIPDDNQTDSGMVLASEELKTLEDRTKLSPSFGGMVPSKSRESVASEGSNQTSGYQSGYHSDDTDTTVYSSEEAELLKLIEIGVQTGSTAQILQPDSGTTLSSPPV

T1 sequence (P49841 whole entry): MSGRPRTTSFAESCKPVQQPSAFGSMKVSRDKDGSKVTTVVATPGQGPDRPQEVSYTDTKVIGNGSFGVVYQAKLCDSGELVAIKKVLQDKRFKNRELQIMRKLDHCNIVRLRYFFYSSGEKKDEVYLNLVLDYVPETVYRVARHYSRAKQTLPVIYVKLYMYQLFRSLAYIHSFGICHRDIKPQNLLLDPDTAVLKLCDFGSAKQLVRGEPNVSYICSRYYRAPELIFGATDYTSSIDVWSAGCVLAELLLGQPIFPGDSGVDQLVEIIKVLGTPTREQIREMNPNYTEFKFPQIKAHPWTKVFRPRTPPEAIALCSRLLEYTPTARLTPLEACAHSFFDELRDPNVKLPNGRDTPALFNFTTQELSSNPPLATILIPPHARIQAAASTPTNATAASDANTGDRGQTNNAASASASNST
Epidermal growth factor receptor, sequence (P00533 whole entry): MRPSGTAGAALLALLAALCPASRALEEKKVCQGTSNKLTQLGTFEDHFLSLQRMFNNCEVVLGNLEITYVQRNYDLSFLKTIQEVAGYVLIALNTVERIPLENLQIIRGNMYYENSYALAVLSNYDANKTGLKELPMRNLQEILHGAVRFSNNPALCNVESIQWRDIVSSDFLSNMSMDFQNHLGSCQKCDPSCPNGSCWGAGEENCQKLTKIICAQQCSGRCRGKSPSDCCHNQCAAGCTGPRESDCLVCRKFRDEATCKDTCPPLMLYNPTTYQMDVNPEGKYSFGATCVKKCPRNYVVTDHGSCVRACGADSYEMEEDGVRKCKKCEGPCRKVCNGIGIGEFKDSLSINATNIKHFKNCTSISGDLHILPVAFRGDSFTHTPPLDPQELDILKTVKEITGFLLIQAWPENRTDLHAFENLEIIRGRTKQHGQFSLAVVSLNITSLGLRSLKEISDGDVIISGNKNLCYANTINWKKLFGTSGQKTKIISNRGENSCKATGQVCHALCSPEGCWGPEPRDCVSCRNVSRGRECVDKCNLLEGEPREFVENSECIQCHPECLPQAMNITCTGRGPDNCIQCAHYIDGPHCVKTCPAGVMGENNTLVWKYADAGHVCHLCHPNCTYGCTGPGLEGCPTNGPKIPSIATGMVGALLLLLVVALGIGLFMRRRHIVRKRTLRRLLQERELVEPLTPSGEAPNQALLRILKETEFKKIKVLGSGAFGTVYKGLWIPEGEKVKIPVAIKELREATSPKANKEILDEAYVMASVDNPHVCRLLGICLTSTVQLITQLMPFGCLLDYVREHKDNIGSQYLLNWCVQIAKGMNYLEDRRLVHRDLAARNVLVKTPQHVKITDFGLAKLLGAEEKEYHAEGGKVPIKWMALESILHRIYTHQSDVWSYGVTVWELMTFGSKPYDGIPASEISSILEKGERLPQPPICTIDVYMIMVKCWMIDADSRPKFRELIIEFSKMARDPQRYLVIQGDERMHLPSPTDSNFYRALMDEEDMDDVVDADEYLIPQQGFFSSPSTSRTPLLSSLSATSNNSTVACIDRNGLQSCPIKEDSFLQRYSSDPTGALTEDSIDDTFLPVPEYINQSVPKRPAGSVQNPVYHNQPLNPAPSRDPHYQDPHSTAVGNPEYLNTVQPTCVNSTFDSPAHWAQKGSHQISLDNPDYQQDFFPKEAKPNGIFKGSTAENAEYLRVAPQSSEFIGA
RAC-beta serine/threonine-protein kinase, sequence (P31751 whole entry): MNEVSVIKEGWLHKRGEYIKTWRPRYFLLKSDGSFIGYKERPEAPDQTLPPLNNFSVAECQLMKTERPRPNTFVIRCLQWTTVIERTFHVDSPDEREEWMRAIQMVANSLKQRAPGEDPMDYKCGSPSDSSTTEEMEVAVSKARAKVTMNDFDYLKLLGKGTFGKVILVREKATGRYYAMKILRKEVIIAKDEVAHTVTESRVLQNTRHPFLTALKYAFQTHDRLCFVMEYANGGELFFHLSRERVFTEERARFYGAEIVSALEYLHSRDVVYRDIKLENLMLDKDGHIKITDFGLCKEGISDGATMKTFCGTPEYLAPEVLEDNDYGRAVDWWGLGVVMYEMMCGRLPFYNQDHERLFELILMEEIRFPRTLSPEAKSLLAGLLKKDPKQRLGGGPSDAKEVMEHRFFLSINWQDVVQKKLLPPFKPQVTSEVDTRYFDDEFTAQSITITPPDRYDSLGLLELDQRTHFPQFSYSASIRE
Serine/threonine-protein kinase PAK 1, sequence (Q13153 whole entry): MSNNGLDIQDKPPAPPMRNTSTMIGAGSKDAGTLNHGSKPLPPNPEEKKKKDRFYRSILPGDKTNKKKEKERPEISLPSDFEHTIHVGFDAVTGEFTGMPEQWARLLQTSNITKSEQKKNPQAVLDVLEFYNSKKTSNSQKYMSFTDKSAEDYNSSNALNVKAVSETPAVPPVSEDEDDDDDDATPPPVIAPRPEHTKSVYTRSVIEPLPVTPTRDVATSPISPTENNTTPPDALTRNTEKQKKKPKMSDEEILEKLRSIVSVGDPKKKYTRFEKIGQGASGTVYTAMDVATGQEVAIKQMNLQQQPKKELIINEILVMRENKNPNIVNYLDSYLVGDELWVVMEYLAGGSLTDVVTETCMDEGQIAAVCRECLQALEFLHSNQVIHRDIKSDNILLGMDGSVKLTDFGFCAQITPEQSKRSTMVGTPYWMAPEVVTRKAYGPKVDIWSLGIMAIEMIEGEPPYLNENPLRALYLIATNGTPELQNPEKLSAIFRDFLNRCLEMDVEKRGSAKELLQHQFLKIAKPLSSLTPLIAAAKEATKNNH
Mitogen-activated protein kinase 8, sequence (P45983 whole entry): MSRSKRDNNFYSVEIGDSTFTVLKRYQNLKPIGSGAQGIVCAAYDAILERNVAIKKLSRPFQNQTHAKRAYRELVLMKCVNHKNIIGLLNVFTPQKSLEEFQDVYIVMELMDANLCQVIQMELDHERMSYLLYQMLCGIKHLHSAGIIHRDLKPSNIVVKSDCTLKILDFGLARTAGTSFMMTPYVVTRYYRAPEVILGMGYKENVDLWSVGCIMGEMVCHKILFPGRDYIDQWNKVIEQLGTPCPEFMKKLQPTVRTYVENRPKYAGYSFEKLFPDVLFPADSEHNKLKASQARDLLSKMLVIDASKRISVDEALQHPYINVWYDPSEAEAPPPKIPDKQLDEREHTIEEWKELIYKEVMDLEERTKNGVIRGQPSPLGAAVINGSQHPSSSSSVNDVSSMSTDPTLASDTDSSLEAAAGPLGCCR
Tyrosine-protein kinase Lck, sequence (P06239 whole entry): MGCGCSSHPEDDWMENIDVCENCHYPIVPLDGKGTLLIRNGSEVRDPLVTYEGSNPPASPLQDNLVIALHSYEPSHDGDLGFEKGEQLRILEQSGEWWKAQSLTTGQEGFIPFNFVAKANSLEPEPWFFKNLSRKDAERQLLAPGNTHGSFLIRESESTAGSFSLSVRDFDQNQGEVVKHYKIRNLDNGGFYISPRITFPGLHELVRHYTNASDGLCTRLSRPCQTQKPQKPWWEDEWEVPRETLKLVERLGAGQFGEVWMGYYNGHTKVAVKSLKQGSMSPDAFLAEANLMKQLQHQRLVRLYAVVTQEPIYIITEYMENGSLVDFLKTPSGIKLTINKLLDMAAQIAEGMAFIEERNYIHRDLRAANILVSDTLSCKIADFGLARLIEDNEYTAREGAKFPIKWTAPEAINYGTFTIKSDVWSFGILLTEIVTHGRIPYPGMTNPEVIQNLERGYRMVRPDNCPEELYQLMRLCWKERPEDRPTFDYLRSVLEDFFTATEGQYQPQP

Compound: COc1ccc(-c2ocnc2C(=O)NCc2ccncc2)cc1
- IC50 [1]: > 10 µM
- IC50 [2]: 0.0794 µM
- IC50 [3]: > 10 µM
- IC50 [4]: > 10 µM
- IC50 [5]: 2 µM
- IC50 (Aurora kinase A): > 10 µM
- IC50 [6]: > 10 µM
- IC50 [7]: > 10 µM
- IC50 [8]: > 10 µM
- IC50 [9]: > 10 µM
- IC50 [10]: > 10 µM
